Assay results: ChEMBL document CHEMBL1125241, “Structure-activity relationship of quinazolinedione inhibitors of calcium-independent phosphodiesterase” (J Med Chem, 1991)

What was measured:
[1] = Inhibition of phosphodiesterase 4 from guinea pig lung; set-up: species or system Cavia porcellus
Procedure, shortened: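 Guinea pig lung was homogenized in Bistris buffer (pH 6.5) with 50 μM final PMSF and centrifuged at 12000g at 4 °C. The supernatant went onto DEAE-Sepharose and was eluted with a 0.05–1.0 M sodium acetate gradient, pooling rolipram-sensitive fractions. The assay used 50 mM Tris/10 mM MgCl₂ (pH 7.5) and 1 μM final [³H]cAMP, with compound added in 4% DMSO, for 10 min at 37 °C. Reaction was stopped by boiling; [³H]5'-AMP was separated on boronate gel and counted. IC₅₀ came from 4 log concentrations, each in triplicate.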

Mus musculus [2] = species on record: Mus musculus; assay: Inhibition of reserpine-induced hypothermia in mice by peroral dose; assay type: functional; settings: po, read-out: MED
Procedure, shortened: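 Mice were housed at 18–20 °C, given reserpine 2 mg/kg sc, and kept there 18 h. Rectal temperature was then taken, followed by saline or drug po. Temperatures were re-measured, typically at 0.5, 1.0, 2.0 and 14 h. The value is the minimal effective dose (mg/kg po) that inhibits hypothermia.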

Rattus norvegicus [3] = assay: Percentage inhibition of carrageenan-induced rat foot edema at a dose of 32 mg/kg when administered perorally (po).; assay type: functional
Procedure, shortened: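 Rats were dosed po, and 1 h later 0.05 mL of 2-week-old 1% carrageenan in distilled water was injected into the plantar tissue. Paw volume was measured immediately and 3 h after injection. The increase in foot volume was the individual response.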

Mus musculus [4] = species on record: Mus musculus; assay: Inhibition of immobility in mouse forced swim test by peroral dose; assay type: functional; settings: po, read-out: MED
Procedure, shortened: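 Compounds were dissolved in saline and given po to mice at 1 mL/100 g. One hour later, mice were put in 1-L beakers of water at 22–24 °C, deep enough that tails could not touch the bottom. Observation followed a 2-min habituation.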

Rattus norvegicus [5] = assay: Percentage inhibition of carrageenan-induced rat foot edema at a dose of […] when administered perorally (po).; assay type: functional; settings: dose 3.2 mg/kg

SMILES	IC50 [1] [µM]	minimal effective dose (Mus musculus [2]) [µg/kg]	inhibition in vivo at 32 mg/kg (Rattus norvegicus [3]) [%]	minimal effective dose (Mus musculus [4]) [µg/kg]	inhibition in vivo at […] (Rattus norvegicus [5]) [%]
COc1ccc(C2CNC(=O)C2)cc1OC1CCCC1 (stereo not drawn) [ROLIPRAM]	0.59	0.03	41	1780	–
COC(=O)c1cccc(-n2c(=O)n(Cc3ccccc3)c(=O)c3ccccc32)c1	0.23	100	25	> 32000	–
CNC(=O)c1cccc(-n2c(=O)n(Cc3ccccc3)c(=O)c3ccccc32)c1	21.4	–	–	–	–
COC(=O)c1cccc(-n2c(=O)n(Cc3ccccc3)c(=O)c3cccnc32)c1	–	10	–	10	50
CCn1c(=O)c2ccccc2n(-c2cccc([N+](=O)[O-])c2)c1=O [NITRAQUAZONE]	11.4	1	–	3200	43

The next lines start with results.

IC50 [1] [µM]	SMILES	minimal effective dose (Mus musculus [2]) [µg/kg]	inhibition in vivo at 32 mg/kg (Rattus norvegicus [3]) [%]	minimal effective dose (Mus musculus [4]) [µg/kg]	inhibition in vivo at […] (Rattus norvegicus [5]) [%]
> 100	COC(=O)c1cccc(-n2c(=O)[nH]c(=O)c3ccccc32)c1	< 320	5	–	–
3.8	CCn1c(=O)c2ccccc2n(-c2cccc(C(=O)OC)c2)c1=O	–	19	–	–
25.9	CCn1c(=O)c2cccnc2n(-c2cccc(C(=O)OC)c2)c1=O	–	–	–	–
0.89	COC(=O)c1cccc(-n2c(=O)n(CC3CC4CCC3C4)c(=O)c3cccnc32)c1 (stereo not drawn)	1	–	1000	–
1.52	COC(=O)c1cccc(-n2c(=O)n(CC3CCCC3)c(=O)c3cccnc32)c1	3	–	1000	–
